Here are results for 3 molecules from ChEMBL document CHEMBL4177600, “Identification of novel PI3K inhibitors through a scaffold hopping strategy” (Bioorg Med Chem Lett, 2017).

The nature of data set [1]: AUC (infinity) in BALB-C mouse at 10 mg/kg, po by LC-MS/MS analysis. Particulars: in vivo. It is filed as ADME, organism-based. More on the design: dose 10 mg/kg, time infinity, route oral. In short, it runs like this: (§1)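 BALB-C mice dosed IV (10% NMP/50% PEG300/40% saline) or PO (10% NMP/90% PEG300). Plasma sampled at 6 (IV) or 8 (PO) time points; compound measured by LC/MS/MS. Parameters from bicompartmental model fit; each value is the mean of 3 independent samples.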

Data set [2] deals with U2OS. The experiment in a line: Inhibition of AKT phosphorylation in human U2OS cells.
For data set [3], the system named is Mus musculus. The experiment in a line: Time at which plasma concentration stays above cellular EC50 for inhibition of AKT phosphorylation in BALB-C mouse at 10 mg/kg, po measured up to 24 hrs by LC-MS/MS analysis. It is filed as organism-based. Particulars: in vivo. In short, it runs like this:
(§2)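 BALB-C mice dosed IV in 10% NMP/50% PEG300/40% saline or PO in 10% NMP/90% PEG300. Plasma sampled at 6 (IV) or 8 (PO) time points and quantified by LC/MS/MS. Parameters come from a bicompartmental model fit; values are means of 3 independent samples. Plasma levels were compared with AKT-P EC50 from U2OS cells converted to ng/ml.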

The nature of data set [4]: Clearance in BALB-C mouse at 5 mg/kg, iv by LC-MS/MS analysis. It is filed as ADME, organism-based. Conditions: in vivo. In a few lines: (§3)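 Mice (BALB-C) given IV dose in 10% NMP/50% PEG300/40% saline; plasma sampled at 6 times, levels by LC/MS/MS.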
Data set [5] can be described thus: Oral bioavailability in BALB-C mouse at 10 mg/kg by LC-MS/MS analysis. The data set is classed as ADME, organism-based. Conditions: in vivo. In short, it runs like this: as §2
Data set [6] is described as follows: Tmax in BALB-C mouse at 10 mg/kg, po by LC-MS/MS analysis. It is filed as ADME, organism-based. Conditions: in vivo. In a few lines:
as §2

Data set [7] is described as follows: Half-life in BALB-C mouse at 10 mg/kg, po by LC-MS/MS analysis. Particulars: in vivo. It is filed as ADME, organism-based. In a few lines: as §1
A short description of data set [8]: Cmax in BALB-C mouse at 10 mg/kg, po by LC-MS/MS analysis. Particulars: in vivo. More on the design: dose 10 mg/kg, route oral. The data set is classed as ADME, organism-based. In short, it runs like this: as §1
Data set [9] can be described thus: Half-life in BALB-C mouse at 5 mg/kg, po by LC-MS/MS analysis. It is filed as ADME, organism-based. Conditions: in vivo. In a few lines:
as §1

The subject of data set [10] is Mus musculus. Put plainly: Time at which plasma concentration stays above cellular EC50 for inhibition of AKT phosphorylation in BALB-C mouse at 5 mg/kg, po measured up to 24 hrs by LC-MS/MS analysis. The data set is classed as organism-based. Particulars: in vivo. In short, it runs like this:
as §2

In data set [11] the test system is U2OS. Put plainly: Inhibition of AKT phosphorylation in human U2OS cells. This is another data set of the same source.
Data set [12] can be described thus: Cmax in BALB-C mouse at 5 mg/kg, po by LC-MS/MS analysis. More on the design: dose 5 mg/kg, route oral. The data set is classed as ADME, organism-based. Conditions: in vivo. In short, it runs like this:
as §1

Data set [13] in a line: AUC (infinity) in BALB-C mouse at 5 mg/kg, po by LC-MS/MS analysis. The data set is classed as ADME, organism-based. More on the design: dose 5 mg/kg, route oral, time infinity. Conditions: in vivo. In a few lines: as §1
Data set [14] can be described thus: Oral bioavailability in BALB-C mouse at 5 mg/kg by LC-MS/MS analysis. The data set is classed as ADME, organism-based. Particulars: in vivo. In a few lines:
as §2

A short description of data set [15]: Tmax in BALB-C mouse at 5 mg/kg, po by LC-MS/MS analysis. The data set is classed as ADME, organism-based. Conditions: in vivo. In a few lines: as §2
A short description of data set [16]: Tmax in BALB-C mouse at 9 mg/kg, po by LC-MS/MS analysis. Particulars: in vivo. It is filed as ADME, organism-based. In a few lines: as §2
The nature of data set [17]: Cmax in BALB-C mouse at 9 mg/kg, po by LC-MS/MS analysis. The data set is classed as ADME, organism-based. More on the design: dose 9 mg/kg, route oral. Conditions: in vivo. In a few lines: as §1
Data set [18] is described as follows: Oral bioavailability in BALB-C mouse at 9 mg/kg by LC-MS/MS analysis. The data set is classed as ADME, organism-based. Conditions: in vivo. In short, it runs like this: as §2
The nature of data set [19]: Volume of distribution in BALB-C mouse at 3 mg/kg, iv by LC-MS/MS analysis. Particulars: in vivo. It is filed as ADME, organism-based. In a few lines: as §2
In data set [20] the test system is U2OS. Put plainly: Inhibition of AKT phosphorylation in human U2OS cells. The source holds these as a separate data set.
Data set [21] can be described thus: AUC (infinity) in BALB-C mouse at 3 mg/kg, iv by LC-MS/MS analysis. The data set is classed as ADME, organism-based. More on the design: dose 3 mg/kg, time infinity, route intravenous. Conditions: in vivo. In a few lines:
as §1

The subject of data set [22] is Mus musculus. The experiment in a line: Clearance in BALB-C mouse at 3 mg/kg, iv by LC-MS/MS analysis relative to hepatic blood flow. Particulars: in vivo. It is filed as ADME, organism-based.
A short description of data set [23]: Clearance in BALB-C mouse at 3 mg/kg, iv by LC-MS/MS analysis. The data set is classed as ADME, organism-based. Conditions: in vivo. In short, it runs like this:
as §3

Data set [24] can be described thus: Half-life in BALB-C mouse at 3 mg/kg, iv by LC-MS/MS analysis. It is filed as ADME, organism-based. Particulars: in vivo. In a few lines:
as §1

The test system of data set [25] is Mus musculus. Put plainly: Time at which plasma concentration stays above cellular EC50 for inhibition of AKT phosphorylation in BALB-C mouse at 9 mg/kg, po measured up to 8 hrs by LC-MS/MS analysis. Conditions: in vivo.
The nature of data set [26]: AUC (infinity) in BALB-C mouse at 9 mg/kg, po by LC-MS/MS analysis. The data set is classed as ADME, organism-based. More on the design: dose 9 mg/kg, time infinity, route oral. Conditions: in vivo. In a few lines:
as §1

A short description of data set [27]: Half-life in BALB-C mouse at 9 mg/kg, po by LC-MS/MS analysis. It is filed as ADME, organism-based. Particulars: in vivo. In short, it runs like this: as §1

Values after ≈ are worked out from the molar mass of the structure shown.

Regarding `CS(=O)(=O)N1CCN(Cc2nc3c(N4CCOCC4)nc(-c4cnc(N)nc4)cn3n2)CC1`, the AUC(0-inf) – broadly, total exposure, with the tail of the curve extrapolated – in data set [1] turned out to be 4690 ng·h/mL. In the data set on U2OS [2], the EC50 (commonly the concentration needed to bring the measured effect to its halfway point) was determined as 0.04138 µg/mL (≈ 0.0872 µM). The same molecule displayed a Time in the data set with Mus musculus [3] of more than 12 h. Also, the clearance – broadly, the volume of plasma or blood freed of the substance per unit of time – in [4] is 35.5 mL/min/kg. The bioavailability (as a rule, the share of a dose that reaches the circulation, judged against a reference dose that is usually intravenous) in [5] turned out to be 88%. The Tmax (usually the time at which the peak concentration occurs) in data set [6] was 1 h. In data set [7], the half-life (usually how long it takes for the measured level to halve) was 5.28 h. In addition, the Cmax (as a rule, the peak of the concentration-time curve) in [8] was 674 ng/mL.

As for `CS(=O)(=O)N1CCN(Cc2nc3c(N4CCOCC4)nc(-c4cnc(N)nc4)c(Cl)n3n2)CC1`, the half-life in data set [9] is 2.7 h. This molecule also had a Time with Mus musculus [10] of more than 12 h. The molecule further had a clearance in [4] of 10.8 mL/min/kg. Further, the EC50 in the data set with U2OS [11] came to 0.03491 µg/mL (≈ 0.0686 µM). In [12], this molecule registered a Cmax of 1050 ng/mL. In data set [13], this molecule showed a total exposure AUC(0-inf) of 5650 ng·h/mL. In addition, the bioavailability in data set [14] is 73.1%. In addition, the Tmax in data set [15] worked out at 1 h.

With `CS(=O)(=O)N1CCN(Cc2cc3c(N4CCOCC4)nc(-c4cnc(N)nc4)cn3n2)CC1`, the Tmax in [16] was 1 h. The molecule further displayed a Cmax in data set [17] of 938 ng/mL. The bioavailability in [18] worked out at 29.5%. In data set [19], the Vd (commonly the apparent volume that relates the amount in the body to the concentration in plasma or blood) is 0.6 L/kg. This molecule displayed an EC50 in the data set on U2OS [20] of 0.01444 µg/mL (≈ 0.0305 µM). The results for the AUC(0-inf) in data set [21] and in data set [26] were 5820 ng·h/mL and 5150 ng·h/mL, respectively. Further, the CL in the data set on Mus musculus [22] is less than 50%. This molecule also had a clearance in data set [23] of 10.8 mL/min/kg. In addition, the half-life in data set [24] is 0.51 h; in data set [27], 2.84 h. In addition, the Time with Mus musculus [25] was more than 8 h.
